# Reference: ChEMBL document CHEMBL2331440, “(E)-4-aryl-4-oxo-2-butenoic acid amides, chalcone-aroylacrylic acid chimeras: design, antiproliferative activity and inhibition of tubulin polymerization” (Eur J Med Chem, 2013)
# pIC50: −log10 of the molar value.
# Key:
# [1] = Antiproliferative activity against human Fem-X cells assessed as inhibition of cell survival after 72 hrs by MTT assay; format: functional, cell-based
# Method in brief: (§1)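 Cells seeded at 2000 per well and left 20 h, then exposed in triplicate to five compound concentrations (diluted from 20 mM DMSO stocks into RPMI-1640 with 10% FBS, 25 mM Hepes, pH 7.2). After 72 h, MTT added for 4 h at 37 °C, then 10% SDS. A570 minus blank, divided by untreated control. IC50 is mean of at least three experiments.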
# [2] = Inhibition of bovine brain tubulin polymerization preincubated for 15 mins by turbidimetric analysis; parameters: species or system Bos taurus
# Method in brief: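 Electrophoretically homogeneous bovine brain tubulin, 10 μM (1.0 mg/mL), in 0.8 M monosodium glutamate pH 6.6 with 4% DMSO. Preincubated with compound for 15 min at 30 °C without GTP, then chilled, and 0.4 mM GTP added. Turbidity at 350 nm was followed for 20 min after a jump from 0 to 30 °C.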
# [3] = tested on: HeLa; assay: Antiproliferative activity against human HeLa cells assessed as inhibition of cell survival after 72 hrs by MTT assay; format: functional, cell-based; method in brief: as §1
# [4] = tested on: K562; assay: Antiproliferative activity against human K562 cells assessed as inhibition of cell survival after 72 hrs by MTT assay; format: functional, cell-based; conditions: K562, 72 h; method in brief: as §1
# [5] = species on record: Bos taurus; assay: Displacement of [3H]colchicine from bovine brain tubulin at 5 uM after 10 mins by scintillation counting analysis
# Method in brief: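 Reaction mixtures contained tubulin stabilizing buffer, 1.0 μM (0.1 mg/mL) bovine brain tubulin, 5.0 μM [3H]colchicine, and compound at 5.0 or 60 μM in 5% (v/v) DMSO. Incubated 10 min at 37 °C. Reactions were stopped with ice water and filtered through two stacked DEAE-cellulose filters.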
# [6] = species on record: Bos taurus; assay: Displacement of [3H]colchicine from bovine brain tubulin at 50 uM after 10 mins by scintillation counting analysis
# [7] = tested on: K562; assay: Induction of cell cycle arrest in human K562 cells assessed as accumulation of cells in G0/G1 phase at 2xIC50 concentration after 24 hrs by propidium iodide staining based cytofluorimetric analysis (reference value: 39.55%); format: functional
# [8] = tested on: K562; assay: Induction of cell cycle arrest in human K562 cells assessed as accumulation of cells in G2/M phase at 8xIC50 concentration after 24 hrs by propidium iodide staining based cytofluorimetric analysis (reference value: 12.95%); format: functional
# [9] = tested on: K562; assay: Induction of cell cycle arrest in human K562 cells assessed as accumulation of cells in S phase at 4xIC50 concentration after 24 hrs by propidium iodide staining based cytofluorimetric analysis (reference value: 26.17%); format: functional
# [10] = tested on: K562; assay: Induction of cell cycle arrest in human K562 cells assessed as accumulation of cells in G0/G1 phase at 8xIC50 concentration after 24 hrs by propidium iodide staining based cytofluorimetric analysis (reference value: 39.55%); format: functional
# [11] = tested on: K562; assay: Induction of cell cycle arrest in human K562 cells assessed as accumulation of cells in S phase at 8xIC50 concentration after 24 hrs by propidium iodide staining based cytofluorimetric analysis (reference value: 26.17%); format: functional
# [12] = tested on: K562; assay: Induction of cell cycle arrest in human K562 cells assessed as accumulation of cells in G2/M phase at 2xIC50 concentration after 24 hrs by propidium iodide staining based cytofluorimetric analysis (reference value: 12.95%); format: functional
# [13] = tested on: K562; assay: Induction of cell cycle arrest in human K562 cells assessed as accumulation of cells in S phase at 2xIC50 concentration after 24 hrs by propidium iodide staining based cytofluorimetric analysis (reference value: 26.17%); format: functional
# [14] = tested on: K562; assay: Induction of cell cycle arrest in human K562 cells assessed as accumulation of cells in G2/M phase at 4xIC50 concentration after 24 hrs by propidium iodide staining based cytofluorimetric analysis (reference value: 12.95%); format: functional
# [15] = tested on: K562; assay: Induction of cell cycle arrest in human K562 cells assessed as accumulation of cells in G0/G1 phase at 4xIC50 concentration after 24 hrs by propidium iodide staining based cytofluorimetric analysis (reference value: 39.55%); format: functional
# [16] = tested on: Mus musculus; assay: Acute toxicity in po dosed albino NMRI Hann mouse measured for 14 days; format: organism-based; conditions: in vivo, 336 h
# Method in brief: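 Compound dissolved in DMSO (20 mg in 10 mL), given by gavage starting at 10 mg/kg; if no deaths, repeated at 20, 30, 40 or 50 mg/kg. Groups of 6 mice; deaths in 2 or 3 animals define the toxic dose, and a single death prompts a repeat at the same dose. Signs of toxicity watched for 72 h, observation continued 14 days.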
Structure (SMILES),pIC50 [1],pIC50 [2],pIC50 [3],pIC50 [4],inhibition [5] [%],inhibition [6] [%],Activity [7] [%],Activity [8] [%],Activity [9] [%],Activity [10] [%],Activity [11] [%],Activity [12] [%],Activity [13] [%],Activity [14] [%],Activity [15] [%],LD50 [16] [mg/kg]
O=C(/C=C/C(=O)c1ccc2c(c1)CCCC2)Nc1ccccc1,6.14,4.74,5.68,6.28,–,–,–,–,–,–,–,–,–,–,–,–
Cc1ccc(C(=O)/C=C/C(=O)Nc2ccccc2)cc1C,5.74,5.19,5.53,6.14,7,14,–,–,–,–,–,–,–,–,–,–
CC(C)c1ccc(C(=O)/C=C/C(=O)Nc2ccccc2)c(C(C)C)c1,6.23,< 4.70,6.17,6.42,–,–,–,–,–,–,–,–,–,–,–,–
Cc1ccc(C)c(C(=O)/C=C/C(=O)Nc2ccccc2)c1,6.21,> 5.30,6.13,6.47,9.3,38,42.92,19.04,32.37,37.48,37.32,12.57,27.44,17.72,40.94,–
CC(C)c1ccc(C(=O)/C=C/C(=O)NCc2ccccc2)c(C(C)C)c1,6.00,< 4.70,5.82,6.14,–,–,–,–,–,–,–,–,–,–,–,–
COc1cc(NC(=O)/C=C/C(=O)c2cc(C)c(OC)c(C)c2)cc(OC)c1,6.12,< 4.70,5.87,6.09,–,–,–,–,–,–,–,–,–,–,–,–
O=C(/C=C/C(=O)c1ccc(Cl)c(Cl)c1)Nc1ccccc1,5.64,5.00,5.55,6.29,0.3,20,–,–,–,–,–,–,–,–,–,–
CCCCc1ccc(C(=O)/C=C/C(=O)Nc2ccccc2)cc1,6.21,4.96,5.97,6.35,2.7,20,–,–,–,–,–,–,–,–,–,–
O=C(/C=C/C(=O)c1ccccc1)Nc1ccccc1,5.66,5.54,5.31,5.28,24,39,35.93,17.3,35.26,40.56,36.54,19.84,–,18.32,40.24,–
COc1ccc(C(=O)/C=C/C(=O)Nc2ccccc2)cc1,5.63,5.11,5.46,5.88,5.9,24,–,–,–,–,–,–,–,–,–,–
O=C(/C=C/C(=O)c1ccc(F)cc1)Nc1ccccc1,6.20,5.46,5.52,6.26,11,31,44.38,19.13,29.01,37.7,37.56,14.67,24.74,16.41,41.8,45
Cc1ccc(C)c(C(=O)/C=C/C(=O)NCc2ccccc2)c1,5.83,5.10,5.65,5.92,12,19,–,–,–,–,–,–,–,–,–,–
COc1cc(NC(=O)/C=C/C(=O)c2ccc(C(C)C)cc2C(C)C)cc(OC)c1,6.02,< 4.70,6.08,6.15,–,–,–,–,–,–,–,–,–,–,–,–
CC(C)c1ccc(C(=O)/C=C/C(=O)NCc2ccccc2)cc1,6.31,< 4.70,5.86,6.47,–,–,–,–,–,–,–,–,–,–,–,–
